Measurements published in publication PMC7246176 (Nature chemical biology, 2020).
Like-named read-outs stand apart in the source and are kept apart here. Each block holds one molecule with its values, some of them ahead of it.

What was measured:
PANFR0172_T2 = assay: Patient-derived pancreatic organoid viability, PANFR0172_T2; format: cell-based, human; details: read-out: PANFR0172_T2 3D organoid culture IC50
Method in brief: (§1)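 Patient-derived PDAC organoids were dissociated to single cells and plated at 1000 viable cells/well in complete organoid medium with 10% Matrigel, in ultra-low-attachment 384-well plates. After 24 h, compound was added by digital dispenser, then 7 days incubation. Read-out was CellTiter-Glo 3D luminescence after 1 h shaking at room temperature, normalized to DMSO wells for each culture.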

PATU-8988T cells [1] = assay: Cell viability, 2D-adherent monolayer culture, PATU-8988T; format: cell-based, human; details: 120 h, read-out: PATU-8988T cells 2D monolayer culture IC50
Method in brief: (§2)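 PATU-8988T and PATU-8902 cells were plated at 100 cells/well in 50 μL media, either adherent (2D) or in ultra-low attachment spheroid plates (3D), overnight. Test compound was pin-transferred and cells were incubated 120 h. Viability was read by CellTiter-Glo luminescence after 15 min at room temperature. Data were normalized to DMSO-treated wells per cell line and fitted.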

PANFR0172_T4 = assay: Patient-derived pancreatic organoid viability, PANFR0172_T4; format: cell-based, human; details: read-out: PANFR0172_T4 3D organoid culture IC50
Method in brief: as §1

DCLK1 protein levels = DCLK1 protein levels by immunoblot in PDAC cells; format: cell-based, human; details: after 48 h, PATU-8988T and PATU-8902 cells
PANFR0029_T2 = assay: Patient-derived pancreatic organoid viability, PANFR0029_T2; format: cell-based, human; details: read-out: PANFR0029_T2 3D organoid culture IC50
Method in brief: as §1

PATU-8902 cells [2] = assay: Cell viability, ultra-low adherent 3D-spheroid culture, PATU-8902; format: cell-based, human; details: read-out: PATU-8902 cells 3D spheroid culture IC50
Method in brief: as §2

PATU-8902 cells [3] = assay: Cell viability, 2D-adherent monolayer culture, PATU-8902; format: cell-based, human; details: read-out: PATU-8902 cells 2D monolayer culture IC50
Method in brief: (§3)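 PATU-8902 or PATU-8988T cells were plated at 100 cells/well and left overnight to adhere (2D plates) or to form spheroids (ultra-low-attachment 3D spheroid plates). Compound was pin-transferred, then 120 h incubation. Viability by CellTiter-Glo luminescence after 15 min at room temperature, normalized to DMSO-treated wells for each cell line.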

PATU-8988T cells [4] = assay: Cell viability, ultra-low adherent 3D-spheroid culture, PATU-8988T; format: cell-based, human; details: 120 h, read-out: PATU-8988T cells 3D spheroid culture IC50
Method in brief: as §3

PANFR0172_T3 = assay: Patient-derived pancreatic organoid viability, PANFR0172_T3; format: cell-based, human; details: read-out: PANFR0172_T3 3D organoid culture IC50
Method in brief: as §1

[5] = molecular target: T1, DCLK1-Nluc in HCT116 cells (Homo sapiens, UniProt O15075); assay: DCLK1 NanoBRET target engagement assay in HCT116 cells; format: cell-based
T1 sequence (O15075 1-729 isoform O15075-2): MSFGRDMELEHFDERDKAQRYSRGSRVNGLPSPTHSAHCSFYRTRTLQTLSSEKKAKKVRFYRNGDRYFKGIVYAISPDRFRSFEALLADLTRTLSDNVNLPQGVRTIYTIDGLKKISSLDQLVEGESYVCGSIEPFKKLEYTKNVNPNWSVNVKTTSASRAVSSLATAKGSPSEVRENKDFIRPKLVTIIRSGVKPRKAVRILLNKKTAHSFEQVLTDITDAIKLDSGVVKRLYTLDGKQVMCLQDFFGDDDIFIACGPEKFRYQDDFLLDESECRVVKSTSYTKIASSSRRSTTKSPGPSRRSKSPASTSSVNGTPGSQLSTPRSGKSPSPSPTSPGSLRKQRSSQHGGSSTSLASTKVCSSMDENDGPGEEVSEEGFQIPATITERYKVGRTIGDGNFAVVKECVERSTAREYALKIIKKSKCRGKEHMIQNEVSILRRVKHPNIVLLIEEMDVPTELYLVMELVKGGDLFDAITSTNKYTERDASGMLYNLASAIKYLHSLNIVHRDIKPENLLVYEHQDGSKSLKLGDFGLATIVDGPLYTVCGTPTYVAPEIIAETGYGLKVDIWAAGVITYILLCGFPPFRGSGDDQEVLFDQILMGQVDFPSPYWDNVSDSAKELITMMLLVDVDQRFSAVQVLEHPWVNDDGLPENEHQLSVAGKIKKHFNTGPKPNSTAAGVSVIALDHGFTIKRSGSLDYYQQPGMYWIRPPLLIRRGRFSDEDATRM

DCLK2 = molecular target: T2, DCLK2 (Homo sapiens, UniProt Q8N568); assay: DCLK2 KINOMEscan binding assay
T2 sequence (Q8N568 1-766): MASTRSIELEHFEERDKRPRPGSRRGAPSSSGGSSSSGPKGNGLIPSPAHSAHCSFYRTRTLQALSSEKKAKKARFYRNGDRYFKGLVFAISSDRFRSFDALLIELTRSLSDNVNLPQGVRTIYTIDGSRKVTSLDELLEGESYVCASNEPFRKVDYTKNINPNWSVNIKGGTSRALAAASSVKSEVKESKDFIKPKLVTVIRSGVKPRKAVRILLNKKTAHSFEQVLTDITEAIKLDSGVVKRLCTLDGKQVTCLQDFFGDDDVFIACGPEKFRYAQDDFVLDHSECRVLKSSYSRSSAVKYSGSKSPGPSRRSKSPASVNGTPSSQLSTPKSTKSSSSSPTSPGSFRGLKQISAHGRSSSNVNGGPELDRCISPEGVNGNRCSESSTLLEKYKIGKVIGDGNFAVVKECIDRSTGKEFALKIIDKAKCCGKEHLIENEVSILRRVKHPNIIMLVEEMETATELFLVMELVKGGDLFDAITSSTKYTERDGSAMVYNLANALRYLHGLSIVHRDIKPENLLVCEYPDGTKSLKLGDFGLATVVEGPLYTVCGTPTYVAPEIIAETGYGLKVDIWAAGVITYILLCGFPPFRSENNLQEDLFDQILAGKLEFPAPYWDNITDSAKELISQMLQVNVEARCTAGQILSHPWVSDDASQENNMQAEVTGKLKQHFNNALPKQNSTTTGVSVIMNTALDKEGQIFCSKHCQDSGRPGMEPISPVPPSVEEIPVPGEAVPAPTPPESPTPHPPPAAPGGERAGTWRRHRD
Method in brief: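 KINOMEscan competition binding run by a contract lab. Test compound in 12-point dose response, top concentration 10 μM. Values are the mean of n = 2 biologically independent samples.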

LRRK2 = LRRK2 (Homo sapiens, UniProt Q5S007); assay: LRRK2 ADAPTA kinase assay; format: biochemical; details: LRRK2 kinase assay IC50, ADAPTA; Table 1
DCLK1 = molecular target: T3, DCLK1 (Homo sapiens, UniProt O15075); assay: 33P-ATP DCLK1 kinase assay; format: biochemical; details: DCLK1 kinase assay IC50, 33P-ATP; ATP 50 μM (Km)
T3 sequence (O15075 1-740): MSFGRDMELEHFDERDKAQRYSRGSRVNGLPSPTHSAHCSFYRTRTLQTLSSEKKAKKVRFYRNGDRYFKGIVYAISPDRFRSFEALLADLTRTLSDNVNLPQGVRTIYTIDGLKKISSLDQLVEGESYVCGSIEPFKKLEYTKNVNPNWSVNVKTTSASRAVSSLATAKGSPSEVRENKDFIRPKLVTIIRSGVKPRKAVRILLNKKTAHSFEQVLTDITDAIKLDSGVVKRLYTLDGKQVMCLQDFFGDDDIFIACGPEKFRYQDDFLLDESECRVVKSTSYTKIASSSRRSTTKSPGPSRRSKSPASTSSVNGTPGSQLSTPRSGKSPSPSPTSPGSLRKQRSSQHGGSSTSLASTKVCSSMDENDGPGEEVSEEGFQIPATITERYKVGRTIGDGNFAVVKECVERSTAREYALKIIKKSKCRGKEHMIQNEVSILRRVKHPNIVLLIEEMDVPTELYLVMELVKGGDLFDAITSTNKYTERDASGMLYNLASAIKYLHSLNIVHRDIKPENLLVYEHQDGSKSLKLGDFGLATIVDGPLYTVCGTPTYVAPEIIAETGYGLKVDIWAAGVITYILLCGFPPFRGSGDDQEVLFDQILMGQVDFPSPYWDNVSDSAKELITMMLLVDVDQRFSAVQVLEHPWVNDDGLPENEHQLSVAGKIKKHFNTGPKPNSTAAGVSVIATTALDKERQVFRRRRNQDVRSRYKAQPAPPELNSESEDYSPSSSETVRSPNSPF

FKBP12^F36V-KRAS^G12V = assay: KRAS G12V degradation by immunoblot in FKBP12F36V-KRASG12V; format: cell-based, human; details: KRAS^−/− cells
[6] = viability, 7 d, P.R. = partial response

LRRK2, sequence (Q5S007 whole entry): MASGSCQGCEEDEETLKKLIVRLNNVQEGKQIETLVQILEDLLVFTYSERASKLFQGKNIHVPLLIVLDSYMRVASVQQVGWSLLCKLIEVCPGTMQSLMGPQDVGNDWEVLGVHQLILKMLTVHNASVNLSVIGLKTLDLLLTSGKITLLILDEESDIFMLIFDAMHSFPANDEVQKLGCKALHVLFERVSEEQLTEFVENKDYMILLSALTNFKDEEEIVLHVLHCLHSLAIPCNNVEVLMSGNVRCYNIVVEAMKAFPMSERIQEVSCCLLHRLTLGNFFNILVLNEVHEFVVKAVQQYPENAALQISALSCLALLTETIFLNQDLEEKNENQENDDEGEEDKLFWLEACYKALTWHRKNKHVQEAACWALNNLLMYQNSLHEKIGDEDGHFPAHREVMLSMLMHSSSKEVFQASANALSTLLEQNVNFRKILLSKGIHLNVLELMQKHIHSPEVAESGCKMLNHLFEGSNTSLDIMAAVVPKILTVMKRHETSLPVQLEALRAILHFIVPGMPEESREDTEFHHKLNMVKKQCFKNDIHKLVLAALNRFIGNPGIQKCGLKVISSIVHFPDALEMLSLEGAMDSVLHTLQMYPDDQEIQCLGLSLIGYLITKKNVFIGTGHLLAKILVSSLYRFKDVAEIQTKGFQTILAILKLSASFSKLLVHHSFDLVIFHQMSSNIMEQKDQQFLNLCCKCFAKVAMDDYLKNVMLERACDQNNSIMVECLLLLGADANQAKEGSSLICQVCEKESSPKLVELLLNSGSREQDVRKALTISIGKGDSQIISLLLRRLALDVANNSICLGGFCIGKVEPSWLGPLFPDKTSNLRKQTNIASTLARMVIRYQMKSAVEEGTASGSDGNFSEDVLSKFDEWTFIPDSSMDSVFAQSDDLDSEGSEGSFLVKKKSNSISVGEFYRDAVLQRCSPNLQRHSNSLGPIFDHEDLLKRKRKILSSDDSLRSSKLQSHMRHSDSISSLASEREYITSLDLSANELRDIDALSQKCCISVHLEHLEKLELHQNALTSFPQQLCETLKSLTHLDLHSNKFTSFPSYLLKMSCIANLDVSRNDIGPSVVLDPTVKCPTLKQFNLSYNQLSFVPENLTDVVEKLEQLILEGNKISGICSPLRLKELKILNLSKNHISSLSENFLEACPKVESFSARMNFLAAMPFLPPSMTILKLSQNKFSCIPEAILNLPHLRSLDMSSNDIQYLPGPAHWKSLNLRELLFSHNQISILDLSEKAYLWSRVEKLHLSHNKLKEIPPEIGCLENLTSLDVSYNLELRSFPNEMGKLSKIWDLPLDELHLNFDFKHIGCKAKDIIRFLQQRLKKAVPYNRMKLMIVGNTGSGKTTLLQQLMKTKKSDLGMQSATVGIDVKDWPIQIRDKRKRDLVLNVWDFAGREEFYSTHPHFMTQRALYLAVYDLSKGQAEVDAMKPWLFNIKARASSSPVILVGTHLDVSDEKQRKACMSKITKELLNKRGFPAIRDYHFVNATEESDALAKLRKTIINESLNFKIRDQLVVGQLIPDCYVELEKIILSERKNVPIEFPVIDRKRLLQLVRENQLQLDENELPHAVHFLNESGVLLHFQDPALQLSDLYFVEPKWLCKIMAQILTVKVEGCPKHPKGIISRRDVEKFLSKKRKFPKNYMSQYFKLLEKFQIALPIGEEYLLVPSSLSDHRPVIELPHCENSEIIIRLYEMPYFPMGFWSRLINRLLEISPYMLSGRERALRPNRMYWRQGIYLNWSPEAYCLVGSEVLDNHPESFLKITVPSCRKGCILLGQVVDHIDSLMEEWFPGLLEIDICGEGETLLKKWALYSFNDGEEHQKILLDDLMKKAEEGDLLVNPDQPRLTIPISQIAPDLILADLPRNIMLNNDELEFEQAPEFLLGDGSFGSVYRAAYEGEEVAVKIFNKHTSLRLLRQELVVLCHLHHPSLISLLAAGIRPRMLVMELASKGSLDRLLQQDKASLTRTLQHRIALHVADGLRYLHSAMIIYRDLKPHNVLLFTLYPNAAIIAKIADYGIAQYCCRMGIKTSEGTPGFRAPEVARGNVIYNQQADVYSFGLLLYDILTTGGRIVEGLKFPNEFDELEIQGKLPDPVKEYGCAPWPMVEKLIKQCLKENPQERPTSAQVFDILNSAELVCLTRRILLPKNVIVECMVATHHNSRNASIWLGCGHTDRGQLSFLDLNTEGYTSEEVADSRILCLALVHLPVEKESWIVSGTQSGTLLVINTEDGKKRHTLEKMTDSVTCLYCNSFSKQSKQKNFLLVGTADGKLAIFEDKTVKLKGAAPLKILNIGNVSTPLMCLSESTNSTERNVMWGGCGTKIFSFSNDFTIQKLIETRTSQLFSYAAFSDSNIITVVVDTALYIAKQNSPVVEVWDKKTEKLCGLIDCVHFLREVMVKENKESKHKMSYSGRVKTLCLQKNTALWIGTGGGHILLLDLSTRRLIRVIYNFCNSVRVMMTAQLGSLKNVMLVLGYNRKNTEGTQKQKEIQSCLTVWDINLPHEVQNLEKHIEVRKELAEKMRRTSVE

Structure (SMILES): CC(=O)Nc1cccc(-n2c(=O)n(C3CC3)c(=O)c3c(Nc4ccc(I)cc4F)n(C)c(=O)c(C)c32)c1 [Trametinib]
IC50 (PANFR0172_T2; Homo sapiens, 168 h): 0.791 µM
IC50 (PATU-8988T cells [1]; Homo sapiens, PaTu 8988t): 0.06 µM
IC50 (PANFR0172_T4; Homo sapiens, 168 h): > 20 µM
effect on DCLK1 protein levels (DCLK1 protein levels): diminished DCLK1 protein levels
IC50 (PANFR0029_T2; Homo sapiens, 168 h): 0.185 µM
IC50 (PATU-8902 cells [2]; Homo sapiens, PaTu 8902, 120 h): < 0.00063 µM
IC50 (PATU-8902 cells [3]; Homo sapiens, PaTu 8902, 120 h): 0.00489 µM
IC50 (PATU-8988T cells [4]; Homo sapiens, PaTu 8988t): 0.001 µM
IC50 (PANFR0172_T3; Homo sapiens, 168 h): 1.18 µM

Structure (SMILES): Cc1sc2c(c1C)C(c1ccc(Cl)cc1)=N[C@@H](CC(=O)OC(C)(C)C)c1nnc(C)n1-2 [JQ1]
IC50 (PANFR0172_T2; [6]): > 1 µM
IC50 (PATU-8988T cells [1]; cell viability, P.R. = partial response): 0.0674 µM
IC50 (PANFR0172_T4; [6]): > 1 µM
IC50 (PANFR0029_T2; viability, 7 d, DCLK1-negative organoids): 0.363 µM
IC50 (PATU-8902 cells [2]; cell viability, 120 h, P.R. = partial response): > 1 µM
IC50 (PATU-8902 cells [3]; cell viability, 120 h): 1.81 µM
IC50 (PATU-8988T cells [4]; cell viability): 0.111 µM
IC50 (PANFR0172_T3; [6]): > 1 µM

IC50 [5]: 0.4 µM
IC50 (DCLK2): 0.0099 µM
IC50 (LRRK2): 0.0041 µM
IC50 (DCLK1): 0.055 µM
Structure (SMILES): COc1cc(C(=O)N2CCC(N3CCN(C)CC3)CC2)ccc1Nc1ncc2c(n1)N(C)c1ccccc1C(=O)N2C [LRRK2-IN-1]
IC50 (PANFR0172_T2; Homo sapiens, 168 h): 1.34 µM
IC50 (PATU-8988T cells [1]; Homo sapiens, PaTu 8988t): 1.15 µM
IC50 (PANFR0172_T4; Homo sapiens, 168 h): > 20 µM
IC50 (PATU-8902 cells [2]; Homo sapiens, PaTu 8902, 120 h): > 1 µM
IC50 (PATU-8902 cells [3]; Homo sapiens, PaTu 8902, 120 h): > 20 µM
IC50 (PATU-8988T cells [4]; Homo sapiens, PaTu 8988t): 1.87 µM
IC50 (PANFR0172_T3; Homo sapiens, 168 h): 1.5 µM

Structure (SMILES): CC[C@H](C(=O)N1CCCC[C@H]1C(=O)O[C@H](CCc1ccc(OC)c(OC)c1)c1ccccc1OCC(=O)NCCCCCCOc1cccc2c1C(=O)N(C1CCC(=O)NC1=O)C2=O)c1cc(OC)c(OC)c(OC)c1 (some centres unmarked) [dTAG-13]
time to initiation of KRAS^G12V degradation (FKBP12^F36V-KRAS^G12V): ≤ 1 h
